≈ marks a conversion by molar mass, not a printed value.
What was measured:
[1] = test system: Mycolicibacterium smegmatis; assay: Antimycobacterial activity against Mycobacterium smegmatis mc2155 after 48 hrs by microdilution resazurin assay; type: functional; details: str. MC2 155, 48 h
How it was run: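 Inoculum of M. smegmatis mc²155 grown in Dubos medium + 10% ADC; twofold serial dilutions in Dubos broth, 500 to 0.9 µg/mL. DMSO and isoniazid controls. 48 h at 37 °C, then 0.01% resazurin added, further 24 h. Growth is read as blue-to-pink change plus OD 530–630 nm.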

[2] = test system: Mycobacterium tuberculosis; assay: Antimycobacterial activity against Mycobacterium tuberculosis H37Rv after 6 days by microdilution resazurin assay; type: functional; details: 144 h
How it was run: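 M. tuberculosis H37Rv inoculum grown in Dubos medium with 10% ADC. Twofold dilutions in Dubos broth, 500 to 0.9 µg/mL, with DMSO and isoniazid controls. Incubated 6 days at 37 °C, then 0.01% resazurin added for 24 h more. Read by colour change (blue to pink) and OD 530–630 nm. MIC95 (>95% growth inhibition) derived by curve fitting.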

SMILES	MIC95 [1]	MIC95 [2]
CC1(C)C=Cc2cc3oc4ccccc4c3c(Br)c2O1	120 µg/mL (≈ 365 µM)	30 µg/mL (≈ 91.1 µM)
CC1(C)C=Cc2c(ccc3oc4c(c23)CCCC4)O1	> 500 µg/mL	120 µg/mL (≈ 472 µM)
NNC(=O)c1ccncc1 [ISONIAZID]	12 µg/mL (≈ 87.5 µM)	0.1 µg/mL (≈ 0.729 µM)
CC(=O)c1ccc2oc3ccc(C(C)=O)cc3c2c1	5 µg/mL (≈ 19.8 µM)	10 µg/mL (≈ 39.6 µM)
CC(=O)c1cc2oc3ccccc3c2c2c1OC(C)(C)CC2	> 500 µg/mL	> 500 µg/mL
Oc1ccc2oc3ccccc3c2c1	–	25 µg/mL (≈ 136 µM)
Oc1ccc2oc3ccc(O)cc3c2c1	15 µg/mL (≈ 74.9 µM)	15 µg/mL (≈ 74.9 µM)
CC1(C)C=Cc2cc(C(=O)c3ccccc3)ccc2O1	20 µg/mL (≈ 75.7 µM)	40 µg/mL (≈ 151 µM)
CC1(C)C=Cc2c(ccc3oc4ccccc4c23)O1	10 µg/mL (≈ 40 µM)	10 µg/mL (≈ 40 µM)
CC1(C)CCc2c(c(Br)cc3oc4ccccc4c23)O1	> 500 µg/mL	> 500 µg/mL
CC1(C)CCc2c(ccc3oc4ccccc4c23)O1	10 µg/mL (≈ 39.6 µM)	10 µg/mL (≈ 39.6 µM)
Oc1ccc2oc3c(c2c1)CCCC3	31 µg/mL (≈ 165 µM)	500 µg/mL (≈ 2660 µM)
CC1(C)CCc2cc3oc4ccccc4c3cc2O1	40 µg/mL (≈ 159 µM)	> 500 µg/mL
CC1(C)C=Cc2cc3oc4ccccc4c3cc2O1	20 µg/mL (≈ 79.9 µM)	35 µg/mL (≈ 140 µM)
CC(=O)c1cc2oc3ccccc3c2c2c1OC(C(C)C)C2 (stereo unspecified)	> 500 µg/mL	> 500 µg/mL
CC1(C)CCc2cc(C(=O)c3ccccc3)c(O)cc2O1	4 µg/mL (≈ 14.2 µM)	62 µg/mL (≈ 220 µM)

SMILES	MIC95 [1]	MIC95 [2]
CC1(C)C=Cc2cc(-c3ccccc3)ccc2O1	> 500 µg/mL	> 500 µg/mL
C#CC(C)(C)Oc1ccc2oc3ccc(C(C)=O)cc3c2c1	> 100 µg/mL	> 100 µg/mL
C#CC(C)(C)Oc1ccc(Oc2ccccc2)cc1	> 100 µg/mL	> 100 µg/mL
C#CC(C)(C)Oc1ccc(-c2ccccc2)cc1	> 100 µg/mL	> 100 µg/mL
CC1(C)CCc2cc(C(=O)c3ccccc3)ccc2O1	50 µg/mL (≈ 188 µM)	30 µg/mL (≈ 113 µM)
CC1(C)CCc2cc(Cc3ccccc3)ccc2O1	> 500 µg/mL	30 µg/mL (≈ 119 µM)
CC(=O)c1ccc2oc3ccc(O)cc3c2c1	> 500 µg/mL	8 µg/mL (≈ 35.4 µM)
CC1(C)C=Cc2cc(C(O)c3ccccc3)ccc2O1 (stereo unspecified)	20 µg/mL (≈ 75.1 µM)	20 µg/mL (≈ 75.1 µM)
CC1(C)C=Cc2cc(Oc3ccccc3)ccc2O1	70 µg/mL (≈ 277 µM)	> 500 µg/mL
O=C(c1ccc(O)cc1)c1ccc(O)cc1	62 µg/mL (≈ 289 µM)	125 µg/mL (≈ 584 µM)
CC(=O)c1ccc2oc3ccc4c(c3c2c1)C=CC(C)(C)O4	> 500 µg/mL	> 500 µg/mL
C#CC(C)(C)Oc1ccc2oc3c(c2c1)CCCC3	> 100 µg/mL	> 100 µg/mL
C#CC(C)(C)Oc1cccc(-c2ccccc2)c1	> 100 µg/mL	> 100 µg/mL
CC1(C)C=Cc2cc(C(O)c3cccnc3)ccc2O1 (stereo unspecified)	62 µg/mL (≈ 232 µM)	62 µg/mL (≈ 232 µM)
CC1(C)C=Cc2cc(C(=O)c3ccc(O)cc3)ccc2O1	32 µg/mL (≈ 114 µM)	62 µg/mL (≈ 221 µM)

— ChEMBL document CHEMBL1139091, “Synthesis and antimycobacterial evaluation of benzofurobenzopyran analogues” (2007)
